Results published in ChEMBL document CHEMBL1138808, “Synthesis and anticancer activity of simplified indenoisoquinoline topoisomerase I inhibitors lacking substituents on the aromatic rings” (2004).

Legend:
OVCAR-3 = assay: Growth inhibitory activity against human ovarian OVCAR-3 cell line; type: functional
How it was run: (§1)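 Growth inhibition in human cancer cell culture. GI50 is the concentration giving 50% growth inhibition. Compounds were tested at concentrations up to […].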

MDA-MB-435 = assay: Growth inhibitory activity against human breast MDA-MB-435 cell line; type: functional; how it was run: as §1
UACC-62 = assay: Growth inhibitory activity against human melanoma UACC-62 cell line; type: functional; how it was run: as §1
[1] = tested on: Panel (Carcinoma cell lines); assay: Mean graph mid point for growth inhibition of human cancer cell lines; type: functional; design: unit not given here
How it was run: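 Mean graph midpoint of growth inhibition, taken across all human cancer cell lines successfully tested. Compounds were tested at concentrations up to […], and GI50 is the concentration giving 50% growth inhibition.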

HCT-116 = assay: Growth inhibitory activity against human colon HCT116 cell line; type: functional; how it was run: as §1
DU-145 = assay: Growth inhibitory activity against human prostate DU-145 cell line; type: functional; how it was run: as §1
[2] = Growth inhibitory activity against human CNSSF-539 cell line; type: functional; how it was run: as §1
[3] = biological target: T1, DNA topoisomerase 1 (Homo sapiens) (UniProt P11387); assay: Induction of topoisomerase I mediated DNA cleavage; greater activity than parent compound 1
T1 sequence (whole entry): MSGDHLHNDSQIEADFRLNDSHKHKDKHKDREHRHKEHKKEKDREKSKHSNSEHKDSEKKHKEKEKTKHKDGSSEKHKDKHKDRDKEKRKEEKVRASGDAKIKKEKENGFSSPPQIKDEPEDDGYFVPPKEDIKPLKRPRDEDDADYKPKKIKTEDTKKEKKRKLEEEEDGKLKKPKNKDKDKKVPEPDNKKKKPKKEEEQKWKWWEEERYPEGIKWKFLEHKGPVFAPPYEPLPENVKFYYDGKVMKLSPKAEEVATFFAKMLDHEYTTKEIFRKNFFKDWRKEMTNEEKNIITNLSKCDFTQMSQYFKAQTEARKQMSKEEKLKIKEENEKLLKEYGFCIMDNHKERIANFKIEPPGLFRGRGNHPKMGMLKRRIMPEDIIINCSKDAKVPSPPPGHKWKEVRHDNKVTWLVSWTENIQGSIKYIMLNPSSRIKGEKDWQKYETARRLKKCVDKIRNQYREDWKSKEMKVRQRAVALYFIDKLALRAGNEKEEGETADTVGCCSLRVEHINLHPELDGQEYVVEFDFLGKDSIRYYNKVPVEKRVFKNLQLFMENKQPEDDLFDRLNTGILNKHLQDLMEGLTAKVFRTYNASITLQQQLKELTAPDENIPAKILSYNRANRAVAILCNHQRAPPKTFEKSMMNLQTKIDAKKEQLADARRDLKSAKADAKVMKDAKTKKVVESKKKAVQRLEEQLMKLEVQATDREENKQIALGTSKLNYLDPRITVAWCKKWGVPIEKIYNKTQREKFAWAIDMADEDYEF

HOP-62 = assay: Growth inhibitory activity against human lung HOP-62 cell line; type: functional; how it was run: as §1
SN12C = assay: Growth inhibitory activity against human renal SN12C cell line; type: functional; how it was run: as §1
[4] = biological target: T1, DNA topoisomerase 1 (Homo sapiens); assay: Induction of topoisomerase I mediated DNA cleavage; Activity similar to 1 uM camptothecin
[5] = biological target: T1, DNA topoisomerase 1 (Homo sapiens); assay: Induction of topoisomerase I mediated DNA cleavage; Greater activity than parent compound 1
[6] = biological target: T1, DNA topoisomerase 1 (Homo sapiens); assay: Induction of topoisomerase I mediated DNA cleavage; weak activity
[7] = biological target: T1, DNA topoisomerase 1 (Homo sapiens); assay: Induction of topoisomerase I mediated DNA cleavage; Activity similar to parent compound 1

Row | GI50 (OVCAR-3) [µM] | GI50 (MDA-MB-435) [µM] | GI50 (HCT-116) [µM] | GI50 (DU-145) [µM] | DNA cleavage [3] | DNA cleavage [4] | DNA cleavage [5] | DNA cleavage [6] | DNA cleavage [7] | Compound | GI50 (UACC-62) [µM] | Mean graph mid point [1] | GI50 [2] [µM] | GI50 (HOP-62) [µM] | GI50 (SN12C) [µM]
1 | 89.1 | > 100 | 95.5 | > 100 | greater activity than compound 1 |  |  |  |  | CCn1c2c(c3ccccc3c1=O)C(=O)c1cc3c(cc1-2)OCO3 | 20 | 51.3 | 40.7 | 36.3 | > 100
2 |  |  |  |  |  | Activity similar to 1 uM camptothecin |  |  |  | O=C1c2ccccc2-c2c1c1ccccc1c(=O)n2CCCn1ccnc1 |  | 1.86 | 2.34 |  | 
3 | 0.86 | 1.04 | 0.068 | 0.4 |  |  | Greater activity than compound 1 |  |  | COc1cc2c3c(n(CCN)c(=O)c2cc1OC)-c1cc2c(cc1C3=O)OCO2.Cl | 0.14 | 0.34 | 1.3 | 0.58 | 0.36
4 | 3.85 | 2.56 | 1.12 | 1.28 |  |  |  | Weak activity |  | O=C1c2ccccc2-c2c1c1ccccc1c(=O)n2CCNCCO | 1.42 | 1.9 | 1.65 | 1.62 | 0.95
5 | 0.35 |  |  | > 0.01 |  |  | Greater activity than compound 1 |  |  | COc1cc2c3c(n(CCCNCCO)c(=O)c2cc1OC)-c1cc2c(cc1C3=O)OCO2.Cl |  | 0.11 | 0.04 |  | > 0.01
6 | 18.2 | 25.7 | 22.4 | 7.59 |  |  |  | Weak activity |  | O=C1c2cc3c(cc2-c2c1c1ccccc1c(=O)n2CCCBr)OCO3 |  | 9.77 | 0.37 |  | 0.23
7 | 1.4 | 0.65 | 0.12 | 0.14 |  |  | Greater activity than compound 1 |  |  | COc1cc2c3c(n(CCCN(C)C)c(=O)c2cc1OC)-c1cc2c(cc1C3=O)OCO2 | 0.54 | 0.35 | 0.19 | 0.018 | 0.9
8 |  |  |  |  |  |  |  |  | Activity similar to parent compound 1 | COc1cc2c(cc1OC)-c1c(c3ccccc3c(=O)n1CCCN)C2=O.Cl |  | 0.62 | 2.93 |  | 
9 | 1.78 | 1.45 | 1.58 | 0.41 |  |  |  |  | Activity similar to parent compound 1 | Cl.Cl.O=C1c2ccccc2-c2c1c1ccccc1c(=O)n2CCCNCCCn1ccnc1 | 6.92 | 1 | 1.07 | 0.41 | 2
10 | 1.7 | 2.82 | 0.58 | 1.32 | greater activity than compound 1 |  |  |  |  | CN(C)CCCn1c2c(c3ccccc3c1=O)C(=O)c1ccccc1-2 | 0.51 | 1.86 |  | 1.74 | 0.91
11 | 0.71 | 0.92 | 0.27 | 0.76 | greater activity than compound 1 |  |  |  |  | Cl.NCCn1c2c(c3ccccc3c1=O)C(=O)c1ccccc1-2 | 0.92 | 0.53 | 0.21 | 0.62 | 0.49
12 | 1.38 | 0.78 | 0.18 | 0.22 | greater activity than compound 1 |  |  |  |  | Cl.NCCCn1c2c(c3ccccc3c1=O)C(=O)c1ccccc1-2 | 0.26 | 0.32 | 0.25 | 0.2 | 0.16
